The results in this text go back to ChEMBL document CHEMBL1156927, “New pterocarpanquinones: synthesis, antineoplasic activity on cultured human malignant cell lines and TNF-alpha modulation in human PBMC cells” (Bioorg Med Chem, 2010).

One series relates to K562. Nature of the series: Growth inhibition of human K562 cells after 24 to 72 hrs by MTT assay. The class given is functional, cell-based. The procedure, abridged: (§1)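 Leukemic lines in medium with 50 µM β-mercaptoethanol, 25 mM Hepes pH 7.4, antibiotics and 10% heat-inactivated FCS (Daudi 20% FCS; Lucena-1 kept with 60 nM vincristine to maintain MDR phenotype). Cells exposed to compound for 24, 48 or 72 h. Viability by MTT: 3 h at 37 °C, DMSO solubilisation, absorbance at 490 nm.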

The test system of a further series is HL-60. Description: Growth inhibition of human HL60 cells after 72 hrs by MTT assay. The note with it: HL-60, 72 h. The class given is functional, cell-based. Summed up: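 2 × 10⁴ cells/mL seeded in drug-free medium or medium with a range of compound concentrations, 72 h at 37 °C, 5% CO₂. MTT read-out: 3 h incubation, formazan dissolved in DMSO, A490. IC50 = concentration inhibiting growth by 50%. Mean of three independent experiments, triplicate wells.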

In series [1] the test system is PBMC. Description: Growth inhibition of phytohemagglutinin-activated human PBMC cells after 24 to 72 hrs by MTT assay. In kind it is cell-based. For orientation: Tetrazolium dyes change colour on reduction, which living cells bring about.
For a further series, the system named is Daudi. Description: Growth inhibition of human Daudi cells after 24 to 72 hrs by MTT assay. The class given is functional, cell-based. The procedure, abridged:
as §1

A short description of series [2]: Growth inhibition of human K562-Lucena 1 cells after 24 to 72 hrs by MTT assay. The class given is functional. The procedure, abridged:
as §1

Another series has as its system Raji. Nature of the series: Growth inhibition of human Raji cells after 24 to 72 hrs by MTT assay. In kind it is functional, cell-based. The procedure, abridged:
as §1

Series [3] has as its system PBMC. Nature of the series: Antiinflammatory activity in human PBMC assessed inhibition of LPS-stimulated TNFalpha production at 100 uM after 2 hrs by ELISA. The class given is functional. Summed up:
(§2)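 PBMC at 10⁶ cells/mL stimulated with 2 µg/mL E. coli 055:B5 LPS for 2 h at 37 °C, 5% CO₂, co-incubated with vehicle (0.5% DMSO in RPMI 1640) or compound at several concentrations. TNF-α measured in supernatants. Three experiments, mean ± SEM.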
For orientation: In an ELISA, binding on a coated surface is turned into a signal by an enzyme label.

Series [4] relates to PBMC. Nature of the series: Antiinflammatory activity in human PBMC assessed reduction of LPS-stimulated TNFalpha production at 25 uM after 2 hrs by ELISA. In kind it is functional, cell-based. Summed up: as §2
The next series has as its system A549. Nature of the series: Growth inhibition of human A549 cells after 72 hrs by MTT assay. The class given is functional, cell-based. The note with it: A549, 72 h. Summed up:
(§3)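 Adherent lung cancer cells allowed to attach 24 h, then exposed to compound. 2 × 10⁴ cells/mL in drug-free or compound-containing medium, 72 h at 37 °C, 5% CO₂. MTT added, 3 h at 37 °C, formazan dissolved in DMSO, absorbance at 490 nm. IC50 from three independent experiments, each concentration in triplicate.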

Series [5] is described as follows: Toxicity in LPS-stimulated human PBMC cells assessed as cell viability at 100 uM. The class given is cell-based.
Another series has as its system NCI-H460. Description: Growth inhibition of human H460 cells after 72 hrs by MTT assay. In kind it is functional, cell-based. The following applies: NCI-H460, 72 h. Summed up:
as §3

The nature of series [6]: Growth inhibition of human GLC4 cells after 72 hrs by MTT assay. The note with it: GLC4, 72 h. In kind it is functional, cell-based. The procedure, abridged:
as §3

In a further series the test system is Jurkat. Description: Growth inhibition of human Jurkat cells after 24 to 72 hrs by MTT assay. In kind it is functional, cell-based. The procedure, abridged: as §1

The source made the active and inactive calls. The calls are words filed in the database; no cut-off is given here.

With `O=C1C2=C(OC[C@@H]3c4cc5c(cc4O[C@H]23)OCO5)C(=O)c2c1ccc(O)c2O`, the values for the IC50 with K562 and in the series on HL-60 were 2.95 µM and 2.1 µM, respectively.

As for `O=C1C2=C(C(=O)c3ccccc31)[C@H]1Oc3ccc([N+](=O)[O-])cc3[C@H]1CO2` (racemic), the IC50 amounted to 3.48 µM in the series on K562 and 0.4 µM in the series with HL-60.

Turning to `O=C1C2=C(C(=O)c3ccccc31)[C@H]1Oc3ccc(Cl)cc3[C@H]1CO2` (racemic), the IC50 in the series on K562 is 6.77 µM; in the series on HL-60, 4.87 µM.

Consider `O=C1C2=C(C(=O)c3ccccc31)[C@H]1Oc3ccc(Br)cc3[C@H]1CO2` (racemic), for which the IC50 in the series with K562 is 5.7 µM; in the series with HL-60 it was 4.87 µM.

In the series on K562, `COc1cc2c(cc1O)[C@H]1COC3=C(C(=O)c4ccccc4C3=O)[C@H]1O2` (racemic) returned an IC50 of 2.18 µM. This counts as single-digit micromolar.

For the compound `CO[C@@]12[C@H](COC(N)=O)C3=C(C(=O)C(C)=C(N)C3=O)N1C[C@@H]1N[C@@H]12` [MITOMYCIN], the IC50 with PBMC [1] was found to be 4.03 µM; with K562, 0.47 µM; in the series on Daudi it was 0.45 µM; in [2], 2.75 µM.

Consider `O=C1C2=C(C(=O)c3ccccc31)[C@H]1Oc3ccccc3[C@H]1CO2` [PTEROCARPANQUINONE], for which the IC50 was 3.32 µM in the series on Raji; above 20 µM in the series on PBMC [1]; 1.67 µM in the series with K562; 3.1 µM in the series on Daudi; 11.2 µM in the series with A549; 2 µM with HL-60. The IC50 stood at 12.9 µM in the series with NCI-H460, 5.17 µM in [6], 2.75 µM in series [2] and 6.77 µM with Jurkat. Moreover, at 100 µM the inhibition in the series on PBMC [3] was 100%. In the series with PBMC [4], the inhibition entry is “Active”. In addition, the viability at 100 µM in series [5] was above 70%.

Broadly, the IC50 is the point on the concentration scale where inhibition reaches its midpoint. Low values mean higher potency, high ones lower potency. The inhibition is the relative decrease from the control value, in per cent. In general, viability refers to the share of living cells, or the viability signal relative to a control.
